Screening data deposited in PubChem BioAssay by several laboratories.
T cell HTS: modulators of CD8 T cell-vesicle binding, primary screen, mouse 2C CD8+ T cells, flow cytometry; 2C CD8+ T cell-vesicle binding; active compounds read low; response (vesicle binding), % at 7 µM; hit rate 0.068% among 330,000;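 active = response, share of CD8 T cells binding vesicles, and their 90th percentile fluorescence all below set limits, cut at about 80% in these data, passing the limit was not always enough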;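 also: values below 100% mean blocked vesicle binding to the CD8+ T cells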
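incubation = binding step 1.5 h, 37 °C, antibody labelling 20 min, ice | test system = 2C mouse CD8+ T cells | read-out basis = percent CD8+ FL2 mean versus row control | controls = Peptide-free naked vesicles (low) and QL9 vesicles with 0.7% DMSO vehicle (high) | detection = flow cytometry of vesicle-bound cells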
GASC-1 inh: inhibitors of GASC-1 histone demethylase, primary screen, biochemical, fluorescence, DELFIA europium. Lysine-specific demethylase 4C (Homo sapiens), Q9H3R0. GST-JMJD2C(1-420) H3K9me3 demethylation. inhibition, % at 2.35 µM. hit rate 0.069% among 330,000. AID 2099, 2009;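 active = more than half of a compound's replicate wells show inhibition beyond 50%, single wells judged on their own value; inconclusive = some, but no more than half, of replicates pass 50% inhibition; inactive = no replicate passes 50% inhibition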;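 also: signal counts dimethyl H3K9 product captured on neutravidin plate; 0% = median of DMSO wells and 100% = 0.3 times that DMSO median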
GRIN3A LBD mod: binders of NR3A ligand-binding domain, primary screen, biophysical, differential scanning fluorimetry, uHTS; Glutamate receptor ionotropic, NMDA 3A (GRIN3A) ligand-binding domain; NR3A LBD differential scanning fluorimetry, Tm shift; 0% = protein alone, 100% = glycine-bound protein; Tm shift relative to glycine control, % at 25 µM; hit rate 2.5% among 340,000;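 active = melting temperature shift of at least 10% of the positive control shift, at one fixed dose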
Rtt109 HAT inh: inhibitors of C. albicans Rtt109/Vps75 HAT, primary screen, biochemical, ThioGlo CoA-SH fluorescence, plate reader; purified Rtt109/Vps75, 4 h; inhibition, % at 34.9 µM; hit rate 0.16% among 330,000; AID 540336, 2011;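 active = inhibition of at least 50% in every replicate; inconclusive = best replicate reaches 50% inhibition but some replicates fall short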
Target sequence (Q5AAJ8 whole entry, looked up): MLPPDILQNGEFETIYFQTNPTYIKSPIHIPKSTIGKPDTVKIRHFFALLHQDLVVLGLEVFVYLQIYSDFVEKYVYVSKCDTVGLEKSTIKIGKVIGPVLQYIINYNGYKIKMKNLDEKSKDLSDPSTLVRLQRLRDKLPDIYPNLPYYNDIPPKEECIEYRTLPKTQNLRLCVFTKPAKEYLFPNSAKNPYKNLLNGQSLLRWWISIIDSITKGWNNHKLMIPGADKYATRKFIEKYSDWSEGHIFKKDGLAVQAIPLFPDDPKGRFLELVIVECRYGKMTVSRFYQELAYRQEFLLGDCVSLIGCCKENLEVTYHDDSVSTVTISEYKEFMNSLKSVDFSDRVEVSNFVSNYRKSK
Numbers without * were called inactive; i = inactive; u = inconclusive; x = no result shown. A selection: hits, their analogues and other compounds. The true share with any hit is near 2.8%.

SMILES | T cell HTS | GASC-1 inh | GRIN3A LBD mod | Rtt109 HAT inh
C=CCNC(=S)NNc1nc2c(c(=O)[nH]1)C1(CCCC1)Cc1ccccc1-2 | 470 | -5 | -2 | x
OC(CCCN1CCCCC1)(c1ccccc1)c1ccc(C(F)(F)F)cc1 (stereo not given) | x | x | -3 | 7
CN(C)C(CNC(=O)c1ccc(C(=O)c2ccccc2)cc1)c1ccccc1 (stereo not given) | 239 | 8 | -4 | 54*
O=C(CNC(=O)OCc1ccccc1)OC(c1ccccc1)c1ccccc1 | x | x | 2 | -1
Cc1ccn2c(C(=O)CSc3ccccc3Cl)c(C)nc2c1 | 483 | 7 | 14* | 8
Cc1ccc(C(C)C)cc1OCC(=O)Nc1ccc(-n2cnnn2)cc1 | x | x | -7 | -6
CCN1C[C@@H]2[C@@H]3C(=O)N(C)C(=O)[C@@H]3[C@](CC)(C1=O)N2C(=O)c1ccccc1 | x | x | 0 | 6
CCSC1=NSC2=NC(=O)/C(=C\c3coc4ccccc4c3=O)C(=N)N12 | 231 | -2 | 11* | 7
Nc1c(Cl)ncnc1N/N=C/c1ccccn1 | 232 | 13 | -1 | x
CCOCC(=O)Nc1ccc(S(=O)(=O)NCCc2ccccc2)cc1 | 292 | -20 | 11* | 0
CCCCNc1nc(Nc2ccc(C)c(Cl)c2)c2cnn(C)c2n1 | 186 | 0 | 15* | u
FC(F)(F)c1cccc(NC(=S)NNC(=S)Nc2cccc(C(F)(F)F)c2)c1 | 304 | -9 | x | x
COc1ccc(C(=O)/C=C/C(=O)N(Cc2ccccc2)C(C(=O)NC2CCCCC2)c2ccncc2)c(O)c1 (stereo not given) | 457 | -4 | 17* | 8
CCOC(=O)N1CCN(C(=O)C2CCCN(S(=O)(=O)c3ccc(OCC)cc3)C2)CC1 (stereo not given) | 61 | -7 | 13* | 10
COc1ccc([C@H]2CC(=O)C=C(c3ccc(F)cc3OCc3ccccc3)C2)cc1 | 427 | 11 | 0 | 2
O=[N+]([O-])c1cccc(C2CC(c3ccccc3)=NN2c2ccccc2)c1 (stereo not given) | 267 | 1 | 0 | 1
COc1ccc(C(=O)N2CCc3ccc(NC(=O)c4ccccn4)cc3C2)cc1F | x | 5 | -7 | 15
CCOc1ccc(/C=N/NC(=O)c2nnn(-c3nonc3N)c2COc2ccc(F)cc2)cc1 | 541 | 32 | 39* | 0
COC(=O)c1ccc(Oc2nc(Nc3ccccc3)nc(N(C)C)n2)cc1 | 256 | -9 | 2 | -1
COc1cccc(C(=O)Nc2cccc(C(=O)NCC(C)C)c2)c1 | 277 | 11 | 13* | -9
COc1ccc(C2CC(c3cccc(F)c3)=NN2c2ccc(S(N)(=O)=O)cc2)cc1 (stereo not given) | x | x | 37* | 6
O=C(N/N=C/c1ccc(F)c(F)c1)c1cc2c(s1)-c1ccccc1CC2 | 163 | -1 | 27* | -12
Cc1ccc(NC(=O)CSc2nc3nc(C)c(Br)cc3[nH]2)cc1F | 490 | 3 | 14* | 2
O=C(COC(=O)c1cc(=O)[nH]c2ccccc12)Nc1nc(-c2ccc(F)cc2)cs1 | x | x | 1 | 2
Cc1cccc2cc3c(N)c(C(=O)Nc4ccc(N5CCOCC5)cc4)sc3nc12 | 242 | -2 | 14* | 13
SMILES | T cell HTS | GASC-1 inh | GRIN3A LBD mod | Rtt109 HAT inh
CCCc1nc2sc3ccccc3c(=O)c2c(=O)n1Cc1ccc(OC)cc1 | 331 | -3 | 15* | x
CN(C)S(=O)(=O)c1cccc(NC(=O)COC(=O)c2cn(-c3ccccc3)nc2-c2ccccc2)c1 | 214 | 0 | 14* | 5
CNC[C@H]1Oc2ccc(NC(=O)Cc3cn(C)c4ccccc34)cc2CC(=O)N([C@@H](C)CO)C[C@H]1C | 502 | 0 | -9 | -5
CN(CC(=O)Nc1ccc(Cl)c(C(F)(F)F)c1)C(=O)/C=C/c1cccs1 | 419 | x | 6 | -7
COc1ccc(CNC(=O)CN(C(=O)c2csnn2)c2cccc(C(C)=O)c2)cc1 | 381 | -4 | -4 | 8
Cc1cc(Cl)ccc1OCCCC(=O)N/N=C/c1cccc([N+](=O)[O-])c1 | 198 | 21 | 19* | 11
COCCN(C(=S)Nc1ccc(OC)c(Cl)c1)C1CCN(C(C)C)CC1 | 338 | 1 | 7 | 9
COc1ccc(Cl)cc1NC(=O)COC(=O)Cc1cc(OC)c(OC)c(OC)c1 | 603 | -6 | 17* | -4
CCOc1ncccc1C(=O)Nc1ccc(C(=O)Nc2ccc(OC)cc2)cc1 | 260 | x | -1 | 3
O=C(NCCC1CCCCN1S(=O)(=O)c1cccs1)C(=O)Nc1ccc(F)cc1 (stereo not given) | 205 | 4 | 2 | 3
CCOC(=O)/C(=N\Nc1ccc(C(C)=O)cc1)c1csc(Nc2ccccc2)n1 | 207 | -141 | 15* | -22
O=C(CCCOc1ccc(Cl)cc1Cl)N/N=C/c1ccc(Cl)cc1 | 369 | -7 | 8 | -1
COc1cc(NC(=O)c2cc3ccccc3cc2OC)ccc1NC(=O)c1cccs1 | i | 154 | 21* | -51
CC(C)c1ccc(N2C(=O)C(Cl)=C(N3CCOCC3)C2=O)cc1 | 351 | -3 | -1 | 12
CCn1nc(NS(=O)(=O)c2ccc(NC(C)=O)cc2)c2cc3cc(C)ccc3nc21 | 388 | -17 | 0 | -1
CC(=O)Nc1ccc(S(=O)(=O)NCCCc2ccccc2)cc1 | 310 | -3 | -1 | -1
CCCCCC(=O)N=Nc1c(O)[nH]c2ccc([N+](=O)[O-])cc12 | 129 | -7 | 30* | -2
CC(=O)N1CCN(C(=O)COc2ccccc2C(=O)Nc2ccccc2)CC1 | 553 | 2 | 0 | -3
COc1ccc(CNC(=O)C2(c3ccc(Cl)cc3)CC2)cc1 | 401 | 17 | -2 | 56*
O=C(CC1S/C(=N/N=C/c2cccs2)NC1=O)Nc1ccc(Cl)c(Cl)c1 (stereo not given) | 247 | 5 | 28* | 20
O=C(Nc1ccc(Cl)cc1)Nc1ccccc1NS(=O)(=O)c1cccs1 | 189 | 2 | 30* | -4
O=C(c1cc(Cl)ccc1O)N1CCN(S(=O)(=O)c2cccs2)CC1 | 536 | 2 | 0 | 2
COc1cccc(/C=C/C(=O)c2cccc([N+](=O)[O-])c2)c1OC | 340 | -36 | 10* | -3
CCNC(=S)N(Cc1cccs1)Cc1cc2cc(OCC)ccc2[nH]c1=O | 142 | 15 | -9 | 8
NC(=O)c1c(NC(=O)c2ccc(N3C(=O)CCC3=O)cc2)sc2c1CCCC2 | 315 | 3 | -2 | -3
C#CCOCCOCCOCCNc1nc(N2CCN(C(=O)CCCCCCCCCCNC(=O)[C@H]([C@@H](C)CC)n3cc(CCCCCN)nn3)CC2)nc(N2CCN(C(=O)CCCCCCCCCCNC(=O)[C@H](CCCCN)n3cc(CCCC(=O)O)nn3)CC2)n1 | 637 | x | 22* | -1
COc1ccccc1NS(=O)(=O)c1cc(NC(=O)Nc2ccccc2)ccc1N1CCCCC1 | 230 | 6 | 20* | 1
Cc1ccc(-c2ccc(CCC(=O)O)o2)cc1 | 351 | -12 | 0 | 3
CCCCN(C(=O)c1cnccn1)c1c(N)n(CCC)c(=O)[nH]c1=O | 228 | -5 | -2 | -8
Cc1ccccc1-n1ncc2c1CC(C)(C)CC2NC(=O)CCC(F)(F)F (stereo not given) | 214 | 12 | 1 | -1
